Bioassay records from PubChem.
Most compounds without a hit are left out; they make up all but 5.7% or so of the library.
Calb FLC – C. albicans growth modulation with fluconazole | C. albicans CaCi-2 (fluconazole-resistant clinical isolate) + fluconazole, Alamar Blue growth, 48 h | growth inhibition, % (concentration not given with the values) | 0.57% of 300,000 active;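 active means growth inhibition above about 58% in most replicates, limit read from the data, passing the limit was not always enough; inconclusive means exactly half the replicates above a set limit; inactive means most replicates below a set limit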;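 further: all wells also contain fluconazole at 8 µg/ml as a sub-toxic cotreatment; 0% = median of DMSO wells and 100% = median of geldanamycin control wells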
Mdm2 MdmX PPI – human Mdm2/MdmX binding inhibition | O15151+Q00987 | SaOS-2 split-luciferase Mdm2/MdmX complementation, luminescence | inhibition, % at 8 µM | 3% of 330,000 active | AID 485346;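 active means inhibition of at least 50% at 8 µM in the primary screen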
SKKanGAS inh – inhibitors of SKKanGAS S. pyogenes growth in kanamycin (SK-promoter or general growth effect). BacTiter-Glo, 6 h. inhibition, % at 7.5 µM. 1.3% of 300,000 active. AID 1662;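 active means mean replicate score, as percent of positive control median, at least 50; inconclusive means mean below 50 but one replicate at or above 50; inactive means mean and every replicate below 50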;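 further: strain carries kanamycin resistance gene driven by streptokinase promoter and grows in 40 µg/ml kanamycin; loss of luminescence reflects streptokinase promoter inhibition or plain growth inhibition; 0% = median of DMSO wells and 100% = positive control at its reference dose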
Beta cell apopt – beta cell apoptosis inhibition; protection from apoptosis, % (concentration not given with the values); 0.8% of 300,000 active; INS-1E cytokine-induced death, ATP luminescence, 48 h; percent of positive-control rescue, neutral wells zero;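 active means Every replicate reaches about 75%, or at least half do and their mean reaches it too, limit read from the data; inconclusive means At least half of replicates reach the limit but their mean does not; inactive means Under half of replicates reach the limit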;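 further: 0% = cytokine-treated negative control wells and 100% = positive control rescue; higher means more ATP so stronger rescue from cytokine killing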
CSC inhib – cancer stem cell inhibition | cancer stem cell-like cells viability, luminescence | inhibition, % at 7.5 µM | 1.1% of 300,000 active | AID 2717; in the data active means inhibition above about 75%; inconclusive means no clear call, values can overlap the other calls; tested in HMLE shEcad cells
T cruzi inh – blocks replication of Trypanosoma cruzi; 1.4% of 300,000 active; inhibition, % (no concentration beside the values); T. cruzi beta-gal in NIH3T3, luminescence, 90 h; AID 1885;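 active means mean inhibition across valid replicates above about 55%, limit read from the data; inconclusive means mean below that limit but half or more replicates reach it; inactive means mean below it, under half of replicates reach it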;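 further: signal also drops with host cell toxicity which is not excluded here; 0% = plate median of DMSO wells and 100% = zero luminescence signal; higher percent means less beta-gal luminescence so fewer parasites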
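assay system = mouse NIH/3T3 fibroblasts infected with β-gal-expressing T. cruzi Tulahuen C4 | input = 5,000 NIH/3T3 host cells per well | buffer or medium = DMEM plus 2% FBS | timing = 3 h host attachment, then at least 90 h co-culture | measured by = GalScreen luminescence, 60 min | evaluation = luminescence reflecting intracellular parasite burden, expressed as percent inhibition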
* = called active by the depositor.

Results for O=C(Nc1nc2c(s1)CCCC2)c1ccc(S(=O)(=O)N2CCCc3ccccc32)cc1 ?
Calb FLC: 0; Mdm2 MdmX PPI: 49; SKKanGAS inh: 13; Beta cell apopt: 44; CSC inhib: 4; T cruzi inh: 60*

What do the screens show for `COC(=O)C(Cc1ccccc1)NC(=O)CCNC(=O)c1ccco1` (stereo not given)?
Calb FLC: 17; Mdm2 MdmX PPI: -6; SKKanGAS inh: -4; CSC inhib: -6; T cruzi inh: -5

How did COc1ccc(Oc2ccc(/C=N/NC(=O)c3cccnc3)cc2[N+](=O)[O-])cc1 do in these assays?
Calb FLC: 25; Mdm2 MdmX PPI: 15; SKKanGAS inh: -3; Beta cell apopt: 2; CSC inhib: 22; T cruzi inh: -5

Results for COc1ccc(C(=O)Oc2c(OC)cc(C(=S)N3CCOCC3)cc2OC)cc1 ?
Calb FLC: -6; Mdm2 MdmX PPI: -23; SKKanGAS inh: 2; CSC inhib: -14; T cruzi inh: -11

How did Cc1cc(NC(=O)CCN2C(=O)/C(=C/c3ccccc3F)SC2=S)no1 do in these assays?
Calb FLC: 26; Mdm2 MdmX PPI: 22; SKKanGAS inh: 8; Beta cell apopt: -5; CSC inhib: 2; T cruzi inh: -1

How did Cc1ccc(-c2nnc(NC(=O)Cc3ccc(F)cc3)o2)c(C)c1 do in these assays?
Calb FLC: -2; Mdm2 MdmX PPI: 34; SKKanGAS inh: 11; Beta cell apopt: -3; CSC inhib: 39; T cruzi inh: -29

What do the screens show for `O=C(NC12CC3CC(CC(C3)C1)C2)c1ccc(-c2ccc(Cl)cc2)o1`?
Calb FLC: 14; Mdm2 MdmX PPI: -18; SKKanGAS inh: 24; Beta cell apopt: 14; CSC inhib: 13; T cruzi inh: 59*

How did CC(=O)NCc1ccc(C(=O)CCl)s1 do in these assays?
Calb FLC: 14; Mdm2 MdmX PPI: 24; SKKanGAS inh: -8; Beta cell apopt: -57; CSC inhib: 21; T cruzi inh: 56*

How did CC(=O)OCC12COC3c4ccccc4OC(C)(CC1C)C3C2C (stereo not given) do in these assays?
Calb FLC: 106*; Mdm2 MdmX PPI: 7; SKKanGAS inh: -3; Beta cell apopt: 2; CSC inhib: -6; T cruzi inh: 1

How did O=C(COc1ccccc1)N[C@@H]1c2ccccc2CC[C@H]1OCc1ccccc1 do in these assays?
Mdm2 MdmX PPI: 9

Results for CCCCCCC[N+](CC)(CC)CCCCc1ccc(Cl)cc1 ?
Mdm2 MdmX PPI: 36; Beta cell apopt: 114*; CSC inhib: 7

How did O=C(c1ccco1)N1CCCC(c2nc3c(nnn3Cc3ccc(F)cc3)c(=O)[nH]2)C1 (stereo not given) do in these assays?
Calb FLC: -15; Mdm2 MdmX PPI: -20; SKKanGAS inh: 4; Beta cell apopt: 2; CSC inhib: -15; T cruzi inh: -3

What do the screens show for `Cc1ccc2sc(NNC(=O)c3cc(=O)c4ccccc4o3)nc2c1C`?
Calb FLC: -9; Mdm2 MdmX PPI: 18; SKKanGAS inh: 86*; CSC inhib: 53; T cruzi inh: -14

Results for O=C(NNC(=O)c1cc2ccccc2cc1O)Nc1ccccc1F ?
Calb FLC: 87*; Mdm2 MdmX PPI: 26; SKKanGAS inh: 3; Beta cell apopt: 1; CSC inhib: 5; T cruzi inh: -9

How did Cc1c(O)ccc2c(CN3CCN(C/C=C/c4ccccc4)CC3)cc(=O)oc12 do in these assays?
Calb FLC: -1; Mdm2 MdmX PPI: 27; SKKanGAS inh: 3; Beta cell apopt: -16; CSC inhib: 47; T cruzi inh: 50

How did CCOc1ccc(S(=O)(=O)Nc2ccc(C(=O)N3CCCC3)cc2)cc1C(N)=O do in these assays?
Calb FLC: 9; Mdm2 MdmX PPI: 5; SKKanGAS inh: -6; Beta cell apopt: -5; CSC inhib: 2; T cruzi inh: -8

How did O=C(Nn1c(-c2ccc(Br)cc2)nc2ccccc2c1=O)c1cccnc1 do in these assays?
Calb FLC: 22; Mdm2 MdmX PPI: -15; SKKanGAS inh: -1; Beta cell apopt: -6; CSC inhib: -4; T cruzi inh: -7

What do the screens show for `CC(=O)c1c(C(C)=O)c(C)n(Cc2ccccc2)c1C`?
Calb FLC: -8; Mdm2 MdmX PPI: 0; SKKanGAS inh: 1; Beta cell apopt: -4; CSC inhib: -12; T cruzi inh: -20

How did CC(C)(C)c1ccc(C(=O)NCCN2CCOCC2)cc1 do in these assays?
Calb FLC: 12; Mdm2 MdmX PPI: 24; SKKanGAS inh: 1; Beta cell apopt: 1; CSC inhib: -15; T cruzi inh: -3

How did Cc1ccc(NC2=NCC(Cc3ccc(Br)cc3)S2)cc1 (stereo not given) do in these assays?
Calb FLC: -46; Mdm2 MdmX PPI: 19; SKKanGAS inh: 85*; Beta cell apopt: 34; CSC inhib: 89*; T cruzi inh: 47

What do the screens show for `COc1ccc(-c2cn(CCc3c[nH]c4ccccc34)nn2)cc1`?
Calb FLC: -4; Mdm2 MdmX PPI: -15; SKKanGAS inh: -4; Beta cell apopt: 1; CSC inhib: 96*; T cruzi inh: -9

How did CCc1ccc(CN(Cc2cccnc2)C(=O)/C=C/c2ccc(OC)cc2)cc1 do in these assays?
Calb FLC: 2; Mdm2 MdmX PPI: 19; SKKanGAS inh: 1; Beta cell apopt: 23; CSC inhib: 1; T cruzi inh: 64*

Results for Nc1ccc(S(=O)(=O)NNC(=O)C(=O)NNc2ccccc2)cc1 ?
Calb FLC: 106*; Mdm2 MdmX PPI: -15; SKKanGAS inh: 0; Beta cell apopt: -4; CSC inhib: -6; T cruzi inh: 67*

How did Cc1cc(Cl)n2c(nc3ccccc32)c1C#N do in these assays?
Calb FLC: 94*; SKKanGAS inh: 4; T cruzi inh: 71*

What do the screens show for `Cc1cc(C)c(C(=O)N(C)C2CCCN(Cc3ccccc3F)C2)o1` (stereo not given)?
Calb FLC: 0; Mdm2 MdmX PPI: 16; SKKanGAS inh: -1; Beta cell apopt: -2; CSC inhib: 4; T cruzi inh: 14

What do the screens show for `CN1CCN(Cc2ccc(Sc3ccc(Cl)cc3)c([N+](=O)[O-])c2)CC1`?
Calb FLC: 16; Mdm2 MdmX PPI: 23; SKKanGAS inh: -4; Beta cell apopt: 4; CSC inhib: 86*; T cruzi inh: 66*

What do the screens show for `O=C1CCN(Cc2ccccc2)C=C1c1cccc(O)c1`?
Mdm2 MdmX PPI: -3; Beta cell apopt: -2; CSC inhib: -5
